Test results taken from publication PMC10871334 (bioRxiv, 2024).
“Also recorded” adds a separate entry of the source.

Experiments:
[1] = tested on: SUGCT overexpressing GA1 HEK-293 cells; experiment: C5DC in SUGCT overexpressing GA1; assay type: cell-based, human; conditions: treatment of SUGCT overexpressing GA1 HEK-293 cells
Summary of the method: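 Stable SUGCT overexpression in Flp-In 293 cells by co-transfection with Flp recombinase and selection in 100 μg/ml hygromycin B for 2–3 weeks. GCDH knocked out by CRISPR-Cas9, with single-clone sorting. Cells grown at 37°C, 5% CO2 in DMEM with 10% FBS. Metabolites extracted with cold methanol:acetonitrile:water 5:3:2 overnight at −80°C, then analysed by reverse-phase C18 LC-MS in positive mode.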

[2] = target: T1, SUGCT (Homo sapiens, UniProt Q9HAC7); experiment: Fluorometric SUGCT enzyme assay coupled to HMG-CoA reductase; assay type: biochemical; conditions: for SUGCT inhibition at 10 μM (in words): repurchased hits
T1 sequence (Q9HAC7 31-438 limits assumed): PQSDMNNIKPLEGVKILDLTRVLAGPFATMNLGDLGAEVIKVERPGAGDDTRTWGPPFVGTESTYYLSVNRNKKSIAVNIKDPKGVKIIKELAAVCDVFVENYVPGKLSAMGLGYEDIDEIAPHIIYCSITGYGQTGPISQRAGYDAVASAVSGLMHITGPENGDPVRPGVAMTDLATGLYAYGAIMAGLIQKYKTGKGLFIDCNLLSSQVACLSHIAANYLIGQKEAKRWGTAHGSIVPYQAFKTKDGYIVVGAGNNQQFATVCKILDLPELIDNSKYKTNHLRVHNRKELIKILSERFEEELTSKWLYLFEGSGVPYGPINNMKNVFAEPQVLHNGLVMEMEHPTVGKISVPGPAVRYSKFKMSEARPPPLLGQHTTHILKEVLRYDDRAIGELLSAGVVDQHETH

[3] = target: T1, SUGCT; assay type: biochemical; conditions: HMG-CoA as CoA donor, 30 minutes
[4] = target: T2, human HMG-CoA reductase (HMGCR) (Homo sapiens, UniProt P04035); experiment: Spectrophotometric HMGCR counter-screen assay; assay type: biochemical; conditions: up to 100 μM
T2 sequence (P04035 426-888): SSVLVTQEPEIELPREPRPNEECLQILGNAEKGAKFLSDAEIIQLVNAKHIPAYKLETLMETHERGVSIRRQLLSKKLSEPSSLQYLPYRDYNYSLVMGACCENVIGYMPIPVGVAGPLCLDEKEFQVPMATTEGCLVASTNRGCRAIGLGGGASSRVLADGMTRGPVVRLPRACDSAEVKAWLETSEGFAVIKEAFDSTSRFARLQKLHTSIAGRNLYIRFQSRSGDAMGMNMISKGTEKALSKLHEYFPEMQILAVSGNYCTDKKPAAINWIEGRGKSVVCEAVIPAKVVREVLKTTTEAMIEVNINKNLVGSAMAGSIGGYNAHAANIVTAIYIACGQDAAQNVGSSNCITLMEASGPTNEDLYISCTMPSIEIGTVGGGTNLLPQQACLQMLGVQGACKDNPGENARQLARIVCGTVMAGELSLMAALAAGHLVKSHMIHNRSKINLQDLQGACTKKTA
Summary of the method: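 Human HMGCR catalytic domain (residues 426–888), N-terminal His-tagged, expressed in E. coli and IMAC-purified. Assay contains 9 U/L HMGCR, 150 μM HMG-CoA, 300 μM NADPH, 4 mM DTT and 0.1% Triton X-100 in 100 mM potassium phosphate, pH 7.4. NADPH consumption is followed by absorbance at 340 nm.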

## CCCCC(=O)N(Cc1ccc(-c2ccccc2-c2nnn[nH]2)cc1)[C@H](C(=O)O)C(C)C [Valsartan]
[1]
  effect on C5DC / activity in cells: did not observe a decrease in C5DC; also recorded: unable to detect activity
[2]
  SUGCT inhibition at 10 μM (in words): inhibited
[2]; IC50 (SUGCT inhibition), standard assay, 100 mM potassium phosphate pH 7.4
  IC50: 3.8 µM
[2]; read-out: inhibition of SUGCT at 10 μM
  inhibition at 10 µM: > 50%
[3]
  conversion into a CoA ester by SUGCT: no evidence
[4]
  inhibition of HMGCR: did not inhibit

## O=C(O)CCc1nc(-c2ccccc2)c(-c2ccccc2)o1 [oxaprozin]
[2]
  SUGCT inhibition at 10 μM (in words): inhibited

## O=C(O)CCCC(=O)O [Glutarate, glutarate]
[2]; with respect to HMG, increases apparent Km for HMG
  mode of inhibition: competitive inhibitor

## CCCCc1nc(Cl)c(CO)n1Cc1ccc(-c2ccccc2-c2nn[nH]n2)cc1 [losartan]
[2]; each ARB measured in duplicate at 10 μM
  activity of Angiotensin II Receptor Blockers on SUGCT (in words): inactive

## CCCCC(=O)N(Cc1ccc(-c2ccccc2-c2nn[nH]n2)cc1)[C@H](C(=O)OCC)C(C)C [valsartan ethyl ester, Valsartan ethyl ester]
[1]
  effect on C5DC / activity in cells: did not observe a decrease in C5DC

## CC(C)c1nc(N(C)S(C)(=O)=O)nc(-c2ccc(F)cc2)c1/C=C/[C@@H](O)C[C@@H](O)CC(=O)O [rosuvastatin]
[2]; screening concentration 100 μM, coupled assay also detects HMGCR inhibitors
  result in high throughput screen of FDA approved library: one of our hits
